In ChEMBL document CHEMBL2086296, “Synthesis of novel quinoline-2-one based chalcones of potential anti-tumor activity” (Eur J Med Chem, 2012):

Key:
MOLT-4 = assay: Cytotoxicity against human MOLT4 cells after 24 hrs by SRB assay; type: functional; settings: MOLT-4, 24 h
Outline: (§1)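 NCI 60-line screen. Cells in RPMI 1640 with 5% FBS and 2 mM L-glutamine, seeded at 5,000–40,000 cells/well by doubling time, then incubated 24 h at 37 °C, 5% CO2 before dosing. Time-zero plates fixed with TCA at drug addition. DMSO stocks diluted in medium with gentamicin to five concentrations, […]. Protein read by SRB staining. GI50, TGI and LC50 derived relative to control and time-zero.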

EKVX [1] = assay: (§2) Cytotoxicity against human EKVX cells after 24 hrs by SRB assay; type: functional; outline: as §1
HOP-62 = assay: Cytotoxicity against human HOP62 cells after 24 hrs by SRB assay; type: functional; settings: HOP-62, 24 h; outline: as §1
NCI-H226 = assay: Cytotoxicity against human NCI-H226 cells after 24 hrs by SRB assay; type: functional; settings: NCI-H226, 24 h; outline: as §1
NCI-H522 = assay: Cytotoxicity against human NCI-H522 cells after 24 hrs by SRB assay; type: functional; settings: NCI-H522, 24 h; outline: as §1
A549 = assay: Cytotoxicity against human A549 cells after 24 hrs by SRB assay; type: functional; settings: A549, 24 h; outline: as §1
SW-620 = assay: Cytotoxicity against human SW620 cells after 24 hrs by SRB assay; type: functional; settings: SW-620, 24 h
Outline: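 NCI 60-cell screen. Cells are grown in RPMI 1640 with 5% FBS and 2 mM L-glutamine and seeded at 5,000–40,000 cells/well according to doubling time. They are preincubated 24 h at 37 °C in 5% CO2, and Tz plates are TCA-fixed at drug addition. Drug stock is in DMSO, diluted in medium with gentamicin, and tested at five concentrations (100, 10, 1.0, 0.1, […]). Protein is read by SRB staining. GI50, TGI and LC50 are derived relative to time-zero and control wells.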

HCC 2998 [2] = assay: (§3) Cytotoxicity against human HCC2998 cells after 24 hrs by SRB assay; type: functional; settings: HCC 2998, 24 h; outline: as §1
SF-268 = assay: Cytotoxicity against human SF268 cells after 24 hrs by SRB assay; type: functional; settings: SF-268, 24 h; outline: as §1
LOX IMVI [3] = assay: (§4) Cytotoxicity against human LOXIMVI cells after 24 hrs by SRB assay; type: functional; outline: as §1
SK-MEL-5 = assay: Cytotoxicity against human SK-MEL-5 cells after 24 hrs by SRB assay; type: functional; settings: SK-MEL-5, 24 h; outline: as §1
SK-MEL-2 [4] = assay: (§5) Cytotoxicity against human SK-MEL-2 cells after 24 hrs by SRB assay; type: functional; settings: SK-MEL-2, 24 h; outline: as §1
OVCAR-4 = assay: Cytotoxicity against human OVCAR4 cells after 24 hrs by SRB assay; type: functional; settings: OVCAR-4, 24 h; outline: as §1
OVCAR-8 = assay: Cytotoxicity against human OVCAR8 cells after 24 hrs by SRB assay; type: functional; settings: OVCAR-8, 24 h; outline: as §1
OVCAR-5 = assay: Cytotoxicity against human OVCAR5 cells after 24 hrs by SRB assay; type: functional; settings: OVCAR-5, 24 h; outline: as §1
CAKI-1 [5] = assay: (§6) Cytotoxicity against human CAKI-1 cells after 24 hrs by SRB assay; type: functional; settings: CAKI-1, 24 h; outline: as §1
786-0 [6] = assay: (§7) Cytotoxicity against human 786-0 cells after 24 hrs by SRB assay; type: functional; settings: 786-0, 24 h; outline: as §1
MCF7 = assay: Cytotoxicity against human MCF7 cells after 24 hrs by SRB assay; type: functional; settings: MCF7, 24 h; outline: as §1
SR = assay: Cytotoxicity against human SR cells after 24 hrs by SRB assay; type: cell-based
Outline: (§8)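 NCI 60-cell-line screen: cells grown in RPMI 1640 with 5% FBS and 2 mM L-glutamine, seeded at 5,000–40,000 cells/well by doubling time, and preincubated 24 h at 37 °C in 5% CO2. Time-zero plates were TCA-fixed. DMSO stocks were diluted in medium with gentamicin to five concentrations (100, 10, 1.0, 0.1, […]). Protein was read by SRB, and GI50, TGI and LC50 were derived against time-zero.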

CCRF-CEM = assay: Cytotoxicity against human CCRF-CEM cells after 24 hrs by SRB assay; type: cell-based
Outline: (§9)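 NCI 60-cell screen. Cells grown in RPMI 1640 with 5% FBS and 2 mM L-glutamine, seeded at 5,000–40,000 cells/well, preincubated 24 h at 37 °C in 5% CO2. Drug stock in DMSO, diluted in medium with gentamicin; five final concentrations, 100, 10, 1.0, 0.1 and […]. Time-zero plates were TCA-fixed. Protein read by SRB staining; GI50, TGI and LC50 taken relative to time-zero.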

HL-60 = assay: Cytotoxicity against human HL60 cells after 24 hrs by SRB assay; type: cell-based; settings: hl-60, 24 h; outline: as §9
EKVX [7] = assay: as §2; type: cell-based; outline: as §9
HCT-116 = assay: Cytotoxicity against human HCT116 cells after 24 hrs by SRB assay; type: cell-based; settings: hct-116, 24 h; outline: as §9
HCT-15 = assay: Cytotoxicity against human HCT15 cells after 24 hrs by SRB assay; type: cell-based; settings: hct-15, 24 h; outline: as §9
HT-29 = assay: Cytotoxicity against human HT-29 cells after 24 hrs by SRB assay; type: cell-based; settings: ht-29, 24 h; outline: as §9
KM12 = assay: Cytotoxicity against human KM12 cells after 24 hrs by SRB assay; type: cell-based; settings: km12, 24 h; outline: as §9
HCC 2998 [8] = assay: as §3; type: cell-based; settings: hcc 2998, 24 h; outline: as §9
LOX IMVI [9] = assay: as §4; type: cell-based; outline: as §9
SK-MEL-2 [10] = assay: as §5; type: cell-based; settings: sk-mel-2, 24 h; outline: as §9
OVCAR-3 = assay: Cytotoxicity against human OVCAR3 cells after 24 hrs by SRB assay; type: cell-based; settings: ovcar-3, 24 h; outline: as §9
SK-OV-3 = assay: Cytotoxicity against human SKOV3 cells after 24 hrs by SRB assay; type: cell-based; settings: sk-ov-3, 24 h; outline: as §8
ACHN = assay: Cytotoxicity against human ACHN cells after 24 hrs by SRB assay; type: cell-based; outline: as §9
CAKI-1 [11] = assay: as §6; type: cell-based; settings: caki-1, 24 h; outline: as §9
RXF 393 = assay: Cytotoxicity against human RXF393 cells after 24 hrs by SRB assay; type: cell-based; settings: rxf 393, 24 h; outline: as §9
786-0 [12] = assay: as §7; type: cell-based; settings: 786-0, 24 h; outline: as §9
MDA-MB-231 = assay: Cytotoxicity against human MDA-MB-231 cells after 24 hrs by SRB assay; type: cell-based; settings: mda-mb-231, 24 h; outline: as §9
T47D = assay: Cytotoxicity against human T47D cells after 24 hrs by SRB assay; type: cell-based; outline: as §8
[13] = Cytotoxicity against human Hs 578T cells after 24 hrs by SRB assay; type: cell-based; outline: as §9

Compound O=C(/C=C/c1cc2ccccc2[nH]c1=O)c1ccc(Cl)cc1 has a GI50 (MOLT-4) of 3.11 µM, a TGI (MOLT-4) greater than 100 µM and a GI50 (EKVX [1]) of 4.92 µM. The TGI (EKVX [1]) was greater than 100 µM, the GI50 (HOP-62) was 7.43 µM and the TGI (HOP-62) was 44.2 µM. It also gave a GI50 (NCI-H226) of 11.6 µM, a TGI (NCI-H226) of 38.9 µM and a GI50 (NCI-H522) of 2.23 µM. For the same compound, the TGI (NCI-H522) was 6.58 µM, the GI50 (A549) was 7.24 µM and the TGI (A549) was greater than 100 µM. The GI50 (SW-620) was 3.38 µM, the TGI (SW-620) was 12.1 µM and the GI50 (HCC 2998 [2]) was 6.55 µM. The TGI (HCC 2998 [2]) was 22.3 µM, the GI50 (SF-268) was 7.15 µM and the TGI (SF-268) was 63.1 µM. The GI50 (LOX IMVI [3]) was 3.26 µM, the TGI (LOX IMVI [3]) was 22.1 µM and the GI50 (SK-MEL-5) was 18.9 µM. It also gave a TGI (SK-MEL-5) greater than 100 µM, a GI50 (SK-MEL-2 [4]) of 8.55 µM and a TGI (SK-MEL-2 [4]) of 25.7 µM. The GI50 (OVCAR-4) was 1.67 µM, the TGI (OVCAR-4) was greater than 100 µM and the GI50 (OVCAR-8) was 4.93 µM. It also gave a TGI (OVCAR-8) of 21.2 µM, a GI50 (OVCAR-5) of 12.7 µM and a TGI (OVCAR-5) of 97 µM. It also gave a GI50 (CAKI-1 [5]) of 1.6 µM, a TGI (CAKI-1 [5]) of 3.3 µM and a GI50 (786-0 [6]) of 13.8 µM. It also gave a TGI (786-0 [6]) greater than 100 µM, a GI50 (MCF7) of 2.41 µM and a TGI (MCF7) greater than 100 µM. It also gave an LC50 (SR) greater than 100 µM, an LC50 (CCRF-CEM) greater than 100 µM and an LC50 (HL-60) greater than 100 µM. It also gave an LC50 (EKVX [7]) greater than 100 µM, an LC50 (HCT-116) of 66.5 µM and an LC50 (HCT-15) greater than 100 µM. For the same compound, the LC50 (HT-29) was greater than 100 µM, the LC50 (KM12) was 98.9 µM and the LC50 (HCC 2998 [8]) was 59.6 µM. The LC50 (LOX IMVI [9]) was greater than 100 µM, the LC50 (SK-MEL-2 [10]) was 72.6 µM and the LC50 (OVCAR-3) was greater than 100 µM. For the same compound, the LC50 (SK-OV-3) was greater than 100 µM, the LC50 (ACHN) was 90.6 µM and the LC50 (CAKI-1 [11]) was 6.8 µM. The LC50 (RXF 393) was greater than 100 µM, the LC50 (786-0 [12]) was greater than 100 µM and the LC50 (MDA-MB-231) was greater than 100 µM. It also gave an LC50 (T47D) greater than 100 µM and an LC50 [13] greater than 100 µM.

With COc1ccc(C(=O)/C=C/c2cc3ccccc3[nH]c2=O)cc1 the GI50 (MOLT-4) was 3.39 µM, the TGI (MOLT-4) was greater than 100 µM and the GI50 (EKVX [1]) was 4.4 µM. It also gave a TGI (EKVX [1]) of 83.8 µM, a GI50 (HOP-62) of 3.68 µM and a TGI (HOP-62) of 11.6 µM. It also gave a GI50 (NCI-H226) of 5.57 µM, a TGI (NCI-H226) greater than 100 µM and a GI50 (NCI-H522) of 2.12 µM. The TGI (NCI-H522) was 6.13 µM, the GI50 (A549) was 3.21 µM and the TGI (A549) was greater than 100 µM. It also gave a GI50 (SW-620) of 3.41 µM, a TGI (SW-620) of 8.89 µM and a GI50 (HCC 2998 [2]) of 2.5 µM. The TGI (HCC 2998 [2]) was 6.49 µM, the GI50 (SF-268) was 2.85 µM and the TGI (SF-268) was 9.77 µM. For the same compound, the GI50 (LOX IMVI [3]) was 1.85 µM, the TGI (LOX IMVI [3]) was 5.54 µM and the GI50 (SK-MEL-5) was 5.73 µM. It also gave a TGI (SK-MEL-5) of 18.1 µM, a GI50 (SK-MEL-2 [4]) of 3.91 µM and a TGI (SK-MEL-2 [4]) of 40.1 µM. It also gave a GI50 (OVCAR-4) of 2.94 µM, a TGI (OVCAR-4) greater than 100 µM and a GI50 (OVCAR-8) of 3.57 µM. It also gave a TGI (OVCAR-8) greater than 100 µM, a GI50 (OVCAR-5) of 3.6 µM and a TGI (OVCAR-5) of 18.4 µM. The GI50 (CAKI-1 [5]) was 1.78 µM, the TGI (CAKI-1 [5]) was 3.51 µM and the GI50 (786-0 [6]) was 3.52 µM. For the same compound, the TGI (786-0 [6]) was greater than 100 µM, the GI50 (MCF7) was 2.86 µM and the TGI (MCF7) was 88.7 µM. It also gave an LC50 (SR) greater than 100 µM, an LC50 (CCRF-CEM) greater than 100 µM and an LC50 (HL-60) greater than 100 µM. For the same compound, the LC50 (EKVX [7]) was greater than 100 µM, the LC50 (HCT-116) was 31.6 µM and the LC50 (HCT-15) was greater than 100 µM. For the same compound, the LC50 (HT-29) was greater than 100 µM, the LC50 (KM12) was 26.9 µM and the LC50 (HCC 2998 [8]) was 29 µM. The LC50 (LOX IMVI [9]) was 33.3 µM, the LC50 (SK-MEL-2 [10]) was greater than 100 µM and the LC50 (OVCAR-3) was 29.8 µM. The LC50 (SK-OV-3) was greater than 100 µM, the LC50 (ACHN) was 57 µM and the LC50 (CAKI-1 [11]) was 6.9 µM. For the same compound, the LC50 (RXF 393) was 33.5 µM, the LC50 (786-0 [12]) was greater than 100 µM and the LC50 (MDA-MB-231) was greater than 100 µM. For the same compound, the LC50 (T47D) was greater than 100 µM and the LC50 [13] was greater than 100 µM.
